Reference: ChEMBL document CHEMBL2150888, “Conformationally constrained peptides from CD2 to modulate protein-protein interactions between CD2 and CD58” (J Med Chem, 2011)
pIC50: −log10 of the molar value. Blank lines part the entries; values can stand above or below the compound they belong to. *1 amine or outer side, *2 acyl side, *3 side chain or, on linkers, in order; H or OH if unused. Where a SMILES comes first, the peptide text is derived from it. [ ]: non-standard residue; d: D form. X1 = O=C(CCc1cccc2c1oc1c(CCN[*:1])cccc12)[*:2]

Assays:
[1] = biological target: T1, Lymphocyte function-associated antigen 3/T-cell surface antigen CD2 (Homo sapiens) (UniProt P06729+P19256); assay: (§1) Inhibition of CD2-CD58 protein-protein interaction assessed as inhibition of cell adhesion between CD58 expressing human Caco2 cells and CD2 expressing human Jurkat cells by BCECF-AM fluorescent dye based fluorimetric assay; design: concentration or dose not given beside the values; settings: concentration not given here
[2] = Toxicity in human Jurkat cells assessed as cell viability incubated for 2 hrs by CellTiter-Glo assay; format: cell-based; settings: read-out: Activity
In short: (§2)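 Jurkat suspensions treated in tubes with peptide (diluted in serum-free medium from DMSO stock) for 2 h, washed by centrifugation, then CellTiter-Glo luminescence read on a microplate. Blank-subtracted, with SDS and 1% DMSO controls. Viability relative to cells without peptide; triplicates in two independent runs.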

[3] = test system: T-cell; assay: Inhibition of T-cell response to type 2 collagen in type 2 collagen primed T cells derived from transgenic mouse expressing functional HLA-DQ8 by [3H]thymidine incorporation assay; format: cell-based
In short: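 Lymph node cells (draining popliteal, caudal, lumbar) taken 10 days after intradermal tail-base immunization of HLA-DQ8 transgenic mice with 200 µg native chick CII in CFA (1:1). 1 × 10^6 LNC challenged in vitro with CII at 50 µg/mL, with peptide at four concentrations (10–.01 µM); 3H-thymidine (1 µCi/well) pulse for last 18 h; Δcpm = test minus medium control; mean ±S.D., N = 4.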

[4] = Toxicity in human Caco2 cells assessed as cell viability incubated for 2 hrs by CellTiter-Glo assay; format: cell-based; settings: Caco-2 cells, read-out: Activity
In short: (§3)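 Caco-2 cells exposed to peptide (200–0.1 µM, diluted in serum-free medium from DMSO stock) for 2 and 3 h, washed with PBS, then CellTiter-Glo luminescence read. Blank-subtracted, with 0.1% SDS and 1% DMSO controls. Viability relative to cells without peptide; triplicates in two independent runs.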

[5] = biological target: T1, Lymphocyte function-associated antigen 3/T-cell surface antigen CD2 (Homo sapiens); assay: Inhibition of CD2-CD58 protein-protein interaction assessed as inhibition of cell adhesion between CD58 expressing human Caco2 cells and CD2 expressing human Jurkat cells at =< 1 uM by BCECF-AM fluorescent dye based fluorimetric assay
[6] = Toxicity in human Jurkat cells assessed as cell viability at 200 yuM incubated for 2 hrs by CellTiter-Glo assay; format: cell-based; settings: read-out: Activity; in short: as §2
[7] = Toxicity in human Caco2 cells assessed as cell viability at 200 uM incubated for 2 hrs by CellTiter-Glo assay; format: cell-based; settings: Caco-2 cells, read-out: Activity; in short: as §3
[8] = biological target: T2, Lymphocyte function-associated antigen 3/T-cell surface antigen CD2 (Homo sapiens, UniProt P06729+P19256); assay: as §1
T2 sequence (P06729 whole entry): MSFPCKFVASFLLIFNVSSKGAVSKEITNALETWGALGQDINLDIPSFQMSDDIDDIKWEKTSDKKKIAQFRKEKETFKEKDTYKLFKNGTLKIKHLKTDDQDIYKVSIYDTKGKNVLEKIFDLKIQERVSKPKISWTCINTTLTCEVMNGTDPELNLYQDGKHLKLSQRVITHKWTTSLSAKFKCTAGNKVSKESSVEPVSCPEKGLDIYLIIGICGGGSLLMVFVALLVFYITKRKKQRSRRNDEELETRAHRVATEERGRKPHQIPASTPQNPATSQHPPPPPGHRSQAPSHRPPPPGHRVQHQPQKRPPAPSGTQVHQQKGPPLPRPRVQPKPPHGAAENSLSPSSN
T2 sequence (P19256 whole entry): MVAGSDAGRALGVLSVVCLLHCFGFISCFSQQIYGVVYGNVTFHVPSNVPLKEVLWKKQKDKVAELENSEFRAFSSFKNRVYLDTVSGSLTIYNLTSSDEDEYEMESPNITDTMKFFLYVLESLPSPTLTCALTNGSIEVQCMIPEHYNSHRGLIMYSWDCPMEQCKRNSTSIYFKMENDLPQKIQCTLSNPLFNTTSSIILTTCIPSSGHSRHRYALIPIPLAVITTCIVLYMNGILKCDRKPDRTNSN

Compound: CC[C@H](C)[C@@H]1NC(=O)[C@H](CC(=O)O)NC(=O)[C@H](CC(=O)O)NC(=O)[C@@H]2CCCN2C(=O)[C@H]2CCCN2C(=O)[C@H](CC(=O)O)NC(=O)[C@H](Cc2ccc(O)cc2)NC(=O)[C@H]([C@@H](C)CC)NC(=O)[C@H](CO)NC(=O)[C@H](CCCCN)NC1=O
viability at 2 h [2]: > 95% | inhibition [3]: Dose-dependent effect | viability at 2 h [4]: > 95%

Compound: H-KGKTDAISVKAI-NH2
inhibition [1]: 18%

Compound: CC[C@H](C)[C@@H]1NC(=O)[C@H](Cc2ccc(O)cc2)NC(=O)[C@H](CC(=O)O)NC(=O)CCc2cccc3c2Oc2c(cccc2-3)CCNC(=O)[C@H](CC(=O)O)NC(=O)[C@H](CC(=O)O)NC(=O)[C@H](CCCCN)NC1=O (cyclo(DD[X1]DYIK))
inhibition [5]: 80% | viability at 2 h [2]: > 95% | viability at 2 h, 200 µM [6]: 90% | viability at 2 h, 200 µM [7]: 90% | viability at 2 h [4]: > 95% | pIC50 [8]: 7.95

Further lines, results first:

inhibition [1]: < 20%
Compound: CC[C@H](C)[C@@H]1NC(=O)[C@H](CCCCN)NC(=O)[C@H](CC(=O)O)NC(=O)[C@H](CC(=O)O)NC(=O)CCc2cccc3c2Oc2c(cccc2-3)CCNC(=O)[C@H](CC(=O)O)NC(=O)[C@H](Cc2ccc(O)cc2)NC1=O (cyclo(DDKIYD[X1]))

inhibition [1]: < 20%
Compound: CC[C@H](C)[C@@H]1NC(=O)[C@H](Cc2ccc(O)cc2)NC(=O)[C@H](CC(=O)O)NC(=O)CCc2cccc3c2Oc2c(cccc2-3)CCNC(=O)[C@H](CC(=O)O)NC(=O)[C@H](CC(=O)O)NC(=O)[C@H]([C@@H](C)CC)NC(=O)[C@H](CCCCN)NC(=O)[C@H](CO)NC1=O (cyclo(DD[X1]DYISKI))

inhibition [1]: < 20%
Compound: CC[C@H](C)[C@@H]1NC(=O)[C@H](CC(=O)O)NC(=O)[C@H](CC(=O)O)NC(=O)CCc2cccc3c2Oc2c(cccc2-3)CCNC(=O)[C@H](CC(=O)O)NC(=O)[C@H](Cc2ccc(O)cc2)NC(=O)[C@H]([C@@H](C)CC)NC(=O)[C@H](CO)NC(=O)[C@H](CCCCN)NC1=O (cyclo(DDIKSIYD[X1]))

inhibition [1]: < 20%
Compound: CC[C@H](C)[C@@H]1NC(=O)[C@H](CCCCN)NC(=O)[C@H](CC(=O)O)NC(=O)[C@H](CC(=O)O)NC(=O)[C@@H]2CCCN2C(=O)[C@H]2CCCN2C(=O)[C@H](CC(=O)O)NC(=O)[C@H](Cc2ccc(O)cc2)NC1=O
